From ChEMBL document CHEMBL1125710, “Structure/activity and molecular modeling studies of the lophotoxin family of irreversible nicotinic receptor antagonists” (J Med Chem, 1991) come the findings set out here.

Each structure is given as a SMILES string. pEC50: −log10 of the molar value. Values joined by “and” are separate entries in the source; they are usually repeats but may differ in a detail not shown here. Equal entries are not always repeated. Active and inactive are the calls of the source. The calls are words filed in the database; no cut-off is given here.

The term pEC50 denotes the EC50 on a negative log10 scale, so that one unit is a factor of ten. Low values mean a large EC50, high ones a small EC50.

T1 sequence (P02710 whole entry): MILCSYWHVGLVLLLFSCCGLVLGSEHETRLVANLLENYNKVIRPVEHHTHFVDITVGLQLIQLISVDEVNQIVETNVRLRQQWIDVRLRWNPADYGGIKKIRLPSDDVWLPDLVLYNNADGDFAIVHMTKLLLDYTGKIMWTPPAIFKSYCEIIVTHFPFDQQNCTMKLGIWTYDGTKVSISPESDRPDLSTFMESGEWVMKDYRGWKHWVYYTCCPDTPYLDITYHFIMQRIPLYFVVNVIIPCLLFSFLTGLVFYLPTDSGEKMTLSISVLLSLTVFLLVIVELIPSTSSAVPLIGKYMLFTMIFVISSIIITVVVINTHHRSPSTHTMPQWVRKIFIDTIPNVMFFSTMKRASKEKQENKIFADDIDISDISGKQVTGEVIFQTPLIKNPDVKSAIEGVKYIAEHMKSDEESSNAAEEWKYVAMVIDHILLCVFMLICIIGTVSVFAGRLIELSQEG
T1 sequence (P02712 whole entry): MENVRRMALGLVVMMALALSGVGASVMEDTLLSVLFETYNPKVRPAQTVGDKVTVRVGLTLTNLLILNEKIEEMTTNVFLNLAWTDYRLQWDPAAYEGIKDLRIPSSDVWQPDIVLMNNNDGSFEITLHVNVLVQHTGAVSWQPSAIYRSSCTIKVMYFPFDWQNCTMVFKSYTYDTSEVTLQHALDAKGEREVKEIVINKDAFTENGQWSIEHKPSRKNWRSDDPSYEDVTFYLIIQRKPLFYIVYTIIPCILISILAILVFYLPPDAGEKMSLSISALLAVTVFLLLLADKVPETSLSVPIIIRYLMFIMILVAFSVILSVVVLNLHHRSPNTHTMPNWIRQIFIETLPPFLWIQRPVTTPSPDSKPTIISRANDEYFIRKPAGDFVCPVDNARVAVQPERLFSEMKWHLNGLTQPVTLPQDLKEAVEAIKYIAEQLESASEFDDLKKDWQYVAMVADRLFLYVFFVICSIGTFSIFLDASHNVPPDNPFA
T1 sequence (P02718 whole entry): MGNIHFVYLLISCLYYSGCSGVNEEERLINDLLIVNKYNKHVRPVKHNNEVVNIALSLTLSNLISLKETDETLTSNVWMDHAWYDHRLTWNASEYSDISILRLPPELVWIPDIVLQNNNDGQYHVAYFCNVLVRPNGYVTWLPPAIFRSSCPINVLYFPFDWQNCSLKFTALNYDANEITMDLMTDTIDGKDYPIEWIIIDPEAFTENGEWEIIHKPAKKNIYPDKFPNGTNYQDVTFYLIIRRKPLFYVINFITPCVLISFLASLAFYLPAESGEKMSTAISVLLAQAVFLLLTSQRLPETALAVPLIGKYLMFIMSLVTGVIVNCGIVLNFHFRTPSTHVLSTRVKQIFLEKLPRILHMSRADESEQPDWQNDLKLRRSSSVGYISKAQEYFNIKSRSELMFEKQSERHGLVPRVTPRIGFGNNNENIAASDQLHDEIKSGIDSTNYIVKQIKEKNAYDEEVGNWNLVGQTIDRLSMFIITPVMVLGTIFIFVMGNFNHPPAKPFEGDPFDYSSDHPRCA
T1 sequence (P02714 whole entry): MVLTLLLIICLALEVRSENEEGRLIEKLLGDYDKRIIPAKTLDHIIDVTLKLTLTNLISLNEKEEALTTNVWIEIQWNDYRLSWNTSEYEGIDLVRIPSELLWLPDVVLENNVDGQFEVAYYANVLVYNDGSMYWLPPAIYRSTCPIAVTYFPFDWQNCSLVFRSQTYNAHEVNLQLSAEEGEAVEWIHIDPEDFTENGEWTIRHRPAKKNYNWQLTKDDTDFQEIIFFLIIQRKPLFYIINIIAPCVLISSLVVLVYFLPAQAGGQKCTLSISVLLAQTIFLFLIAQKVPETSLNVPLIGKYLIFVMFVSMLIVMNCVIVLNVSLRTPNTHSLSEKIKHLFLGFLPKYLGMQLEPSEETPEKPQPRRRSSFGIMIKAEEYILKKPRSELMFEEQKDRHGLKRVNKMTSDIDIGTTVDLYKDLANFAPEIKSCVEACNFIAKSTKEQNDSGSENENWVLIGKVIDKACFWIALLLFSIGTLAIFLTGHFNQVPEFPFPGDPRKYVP

The first assay has as its target T1, Acetylcholine receptor (Torpedo californica, UniProt P02710+P02712+P02714+P02718). Nature of the assay: In vitro ability to inhibit the binding of [125I]alpha-bungarotoxin to Nicotinic acetylcholine receptor on membranes prepared from the electric organs of Torpedo californica. Type of assay: tissue-based, Tetronarce californica, Electric organ.
Conditions: not given
The method in brief: (§1)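 Torpedo californica electric-organ membranes (ca. 1.0 pmol α-toxin sites) in 10 mM sodium phosphate pH 7.4 with 1.0 mM EDTA and 1.0 mM EGTA. Analogue in DMSO reacted 2 or 16 h at 23 °C, then 2-5-fold molar excess [125I]-α-bungarotoxin for 60 min. Duplicate aliquots filtered on DE81, washed, gamma-counted. Apparent EC50 is 50% inhibition of specific binding.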
Regarding `C=C(C=O)[C@H]1C[C@H](OC(C)=O)[C@@]23O[C@@H]2[C@@H](C[C@]2(C)O[C@H]2C2=CC(C)=C(O2)[C@@H]1OC(C)=O)OC3=O`, the negative logarithm of the EC50 (pEC50) is 5.54 and 5.03.

Another assay has as its target Acetylcholine receptor (Torpedo californica) (UniProt P02710+P02712+P02718+P02714). Nature of the assay: In vitro ability to inhibit the binding of [125I]alpha-bungarotoxin to nicotinic acetylcholine receptor on membranes prepared from the electric organs of Torpedo californica; Not active. The conditions noted are these: Tetronarce californica. The method in brief:
as §1
Consider `C=C(CO)[C@H]1C[C@H](O)[C@@]23O[C@@H]2[C@@H](CC2(C)O[C@H]2C2=CC(C)=C(O2)[C@@H]1OC(C)=O)OC3O` (single isomer, unassigned), for which the “Log EC50” value is “inactive”.
Consider `C=C(CO)[C@H]1C[C@H](OC(C)=O)[C@@]23O[C@@H]2[C@@H](CC2(C)O[C@H]2C2=CC(C)=C(O2)[C@@H]1OC(C)=O)OC3O` (single isomer, unassigned), for which the “Log EC50” value was “inactive”.
For the molecule `C=C(C)[C@H]1CCC2=C[C@@H](C/C(C)=C/C3=CC(C(=O)OC)=C(C1)O3)OC2=O`, the “Log EC50” value is “inactive”.
As for `C=C(C)[C@H]1CCC2=C[C@@H](C[C@]3(C)O[C@H]3C3=CC(C=O)=C(C1)O3)OC2=O`, the “Log EC50” value was “inactive”.
Take `C=C(C)[C@H]1CC2O[C@@](O)(/C(C)=C\C(=O)/C=C(/C)C[C@H]3OC(=O)[C@@]24O[C@H]34)[C@@H]1OC(C)=O`: the “Log EC50” value was “inactive”.
With `C=C(C)[C@H]1CCC2=C[C@@H](C[C@]3(C)O[C@H]3C3=CC(C(=O)OC)=C(C1)O3)OC2=O`, the “Log EC50” value was “inactive”.
On the same count and under the same terms, the same measure for `C=C(C)[C@H]1C[C@H](OC(C)=O)[C@@]23O[C@@H]2[C@@H](C[C@](C)(O)/C=C2/C=C(C=O)C(OCC)(C1)O2)OC3=O`: “inactive”.
Still for that read-out and setting: in the case of `COC(=O)c1cc2oc1C[C@@H](C(C)C)CCC1C[C@@H](C[C@](C)(O)C2)OC1=O` it was “inactive”.
For the molecule `C=C(C(=O)OC)[C@H]1CC2O[C@@](O)(/C(C)=C\C(=O)/C=C(/C)C[C@H]3OC(=O)[C@@]24O[C@H]34)[C@@H]1OC(C)=O`, the “Log EC50” value was “inactive”.

The next assay addresses T1, Acetylcholine receptor. The assay is described as follows: In vitro inhibition of [125I]alpha-bungarotoxin binding to nicotinic acetylcholine receptor of Torpedo californica electric organ membranes.
Conditions: not given
Type of assay: tissue-based, Tetronarce californica. The method in brief: as §1
The molecule `CC(=O)O[C@H]1C[C@H](C2(C)CO2)[C@@H](OC(C)=O)C2=C(C)C=C(O2)[C@@H]2O[C@@]2(C)C[C@@H]2C=C1C(=O)O2` (stereo partly drawn) showed a pEC50 of 4.92.
Molecule `C=C(C=O)[C@@H]1CC2=C(C(=O)OC)C=C(O2)[C@@H]2O[C@@]2(C)C[C@H]2OC(=O)[C@@]3(O[C@H]23)[C@@H](OC(C)=O)C1` showed a pEC50 of 3.98.
The same measure, in the same setting: in the case of `C=C(C)[C@@H]1CC2=C(CO)C=C(O2)[C@@H]2O[C@@]2(C)C[C@H]2OC(=O)[C@@]3(O[C@H]23)[C@@H](OC(C)=O)C1` it was 4.35; in that of `CC(=O)O[C@H]1C[C@H](C2(C)CO2)[C@@H](OC(C)=O)C2=C(C)C=C(O2)[C@@H]2O[C@@]2(C)C[C@H]2OC(=O)[C@@]13O[C@H]23` (stereo partly drawn), 4.60.
The same measure, in the same setting: in the case of `C=C(CO)[C@H]1C[C@H](O)[C@@]23O[C@@H]2[C@@H](C[C@]2(C)O[C@H]2C2=CC(C)=C(O2)[C@@H]1OC(C)=O)OC3=O` it was 4.59.
Take `C=C(C)[C@H]1C[C@H](OC(C)=O)C2=C[C@@H](C[C@]3(C)O[C@H]3C3=CC(C)=C(O3)[C@@H]1OC(C)=O)OC2=O`: the pEC50 is 4.84.
Still for that read-out and setting: in the case of `C=C(C)[C@@H]1CC2=C(C=O)C=C(O2)[C@@H]2O[C@@]2(C)C[C@@H]2C=C(C(=O)O2)[C@@H](OC(C)=O)C1` [DEOXYLOPHOTOXIN] it was 3.94; in that of `C=C(C(=O)OC)[C@H]1C[C@H](OC(C)=O)C2=C[C@@H](C[C@]3(C)O[C@H]3C3=CC(C)=C(O3)[C@@H]1OC(C)=O)OC2=O`, 5.13.
Still for that read-out and setting: the same measure for `C=C(CO)[C@H]1C[C@H](OC(C)=O)[C@@]23O[C@@H]2[C@@H](CC2(C)O[C@H]2C2=CC(C)=C(O2)[C@@H]1O)OC3=O` (single isomer, unassigned): 4.09.
On the same count and under the same terms, in the case of `C=C(C)[C@@H]1CC2=C(C(=O)OC)C=C(O2)[C@@H]2O[C@@]2(C)C[C@H]2OC(=O)[C@@]3(O[C@H]23)[C@@H](OC(C)=O)C1` it was 3.90; in that of `C=C(C)[C@@H]1CC2=C(C(=O)OC)C=C(O2)[C@@H]2O[C@@]2(C)C[C@@H]2C=C(C(=O)O2)[C@@H](OC(C)=O)C1` [ACETOXYPUKALIDE], 4.04.
The molecule `C=C(CO)[C@H]1C[C@H](OC(C)=O)[C@@]23O[C@@H]2[C@@H](C[C@]2(C)O[C@H]2C2=CC(C)=C(O2)[C@@H]1OC(C)=O)OC3=O` gave a pEC50 of 5.68.

The target of another assay is T1, Acetylcholine receptor. The assay is described as follows: In vitro ability to inhibit the binding of [125I]-alpha-bungarotoxin to nicotinic acetylcholine receptor on membranes prepared from the electric organs of Torpedo californica. Type of assay: tissue-based, Tetronarce californica, Electric organ.
Conditions: not given
In outline:
as §1
Turning to `COc1cc2c3cc1Oc1cc(ccc1O)C[C@@H]1c4c(cc(OC)c(O)c4Oc4ccc(cc4)C[C@@H]3N(C)CC2)CC[N+]1(C)C`, the negative-log EC50 (pEC50) is 2.49.
